The text below walks through data of ChEMBL document CHEMBL2385029, “Cytotoxic activities of substituted 3-(3,4,5-trimethoxybenzylidene)-1,3-dihydroindol-2-ones and studies on their mechanisms of action” (Eur J Med Chem, 2013).

Structures are written as SMILES. Active and inactive are the calls of the source. No cut-off for these calls is given here.

The nature of experiment [1]: Cytotoxicity against human colon cancer cells after 48 hrs. The format is functional. The note with it: Cancer cell lines. Summed up: (§1)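 NCI 60-cell panel, values averaged per subpanel. Compounds were dissolved in DMSO and first screened at a single 10⁻⁵ M dose. Active ones then went to five concentrations at ten-fold dilutions, top 10⁻⁴ M (10⁻³ M for some), with 48 h exposure.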

A short description of experiment [2]: Cytotoxicity against human CNS cancer cells after 48 hrs. The format is functional. To be noted: Cancer cell lines. Summed up: as §1
Experiment [3] is described as follows: Cytotoxicity against human leukemia cells after 48 hrs. The class given is functional. To be noted: Leukemia cell; for CC50: read-out: LC50 (the source's name).
A short description of experiment [4]: Cytotoxicity against human NSCLC cells after 48 hrs. The class given is functional. Summed up: as §1
Experiment [5] can be described thus: Inhibition of nox4 expression in human B1647 cells at 10 uM after 24 hrs by Western blot analysis relative to control. The format is functional. Summed up:
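B1647 cells treated 24 h at 10 µM. Lysates (40 µg protein per lane) run on 10% SDS-PAGE and transferred to nitrocellulose. Blots probed with anti-Nox4, with β-tubulin as loading control, and detected by chemiluminescence. Bands quantified by densitometry in arbitrary units relative to control; three independent experiments.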
A general note: In western blotting, separated proteins are transferred to a membrane and probed.

In experiment [6] the target is T1, NADPH oxidase 4 (Homo sapiens) (UniProt Q9NPH5).
T1 sequence (whole entry): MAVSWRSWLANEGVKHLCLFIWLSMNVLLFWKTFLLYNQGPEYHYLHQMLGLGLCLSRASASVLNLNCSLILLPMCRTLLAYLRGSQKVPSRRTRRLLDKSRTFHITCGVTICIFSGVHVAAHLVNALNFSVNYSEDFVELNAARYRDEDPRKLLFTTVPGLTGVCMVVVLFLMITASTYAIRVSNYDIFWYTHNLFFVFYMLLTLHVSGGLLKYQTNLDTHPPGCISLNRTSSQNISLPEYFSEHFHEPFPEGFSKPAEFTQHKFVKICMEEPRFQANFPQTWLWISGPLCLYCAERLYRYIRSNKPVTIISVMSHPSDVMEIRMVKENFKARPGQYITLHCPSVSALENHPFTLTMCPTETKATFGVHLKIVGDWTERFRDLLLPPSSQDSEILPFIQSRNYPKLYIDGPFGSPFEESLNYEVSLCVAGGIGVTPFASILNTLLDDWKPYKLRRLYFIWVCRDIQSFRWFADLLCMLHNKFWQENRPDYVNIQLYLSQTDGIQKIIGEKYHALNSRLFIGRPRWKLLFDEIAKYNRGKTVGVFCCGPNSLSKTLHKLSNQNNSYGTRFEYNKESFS
The experiment can be described thus: Inhibition of NOX4 in human nox2 silenced B1647 cells assessed as reduction of ROS production at 50 nM after 20 mins by DCFH-DA fluorescence assay. The format is cell-based. The note with it: 5 or 10 uM, in the assay text read “at 5 or 10 uM after 30 mins” for “at 50 nM after 20 mins”. Summed up: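 B1647 cells nucleofected with Nox2 siRNA or scrambled siRNA (final 50 nM), used after 24–48 h. Compound treatment for 30 min, then 5 µM DCFH-DA loading for 20 min at 37 °C and DCF fluorescence read. Scrambled cells served as control.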

The target of experiment [7] is T1, NADPH oxidase 4 (Homo sapiens). The experiment can be described thus: Inhibition of NOX4 in human B1647 cells assessed as reduction of ROS production after 20 mins by DCFH-DA fluorescence assay. The format is cell-based. To be noted: in the assay text read “after 30 mins” for “after 20 mins”. Summed up:
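B1647 cells given compound (DMSO) at 5 or 10 µM for 30 min, then at 1 × 10⁶/mL washed twice in PBS and loaded with 5 µM DCFH-DA for 20 min at 37 °C. DCF fluorescence read in multiwell plate; four independent experiments.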

The test system of a further experiment is B1647. Kind of experiment: Cytotoxicity against human B1647 cells at 5 to 10 uM after 24 hrs by MTT assay. The class given is functional, cell-based. The method, boiled down:
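B1647 human AML cells grown in IMDM with 5% human serum (37 °C, 5% CO2); 10⁶ cells per well in 1 mL exposed to 5 or 10 µM compound (DMSO) for 24 h. MTT 0.5 mg/mL added for 4 h at 37 °C, formazan dissolved overnight in 10% SDS/0.01 M HCl, A570 read. Four independent experiments.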
(Formazan colour is commonly taken as a measure of viable cells.)

A short description of experiment [8]: Cytotoxicity against human prostate cancer cells after 48 hrs. The format is functional. To be noted: Cancer cell lines. The method, boiled down:
as §1

Experiment [9] can be described thus: Cytotoxicity against human breast cancer cells after 48 hrs. The format is functional. To be noted: Cancer cell lines. Summed up: as §1
A short description of experiment [10]: Cytotoxicity against human renal cancer cells after 48 hrs. The format is functional. The note with it: Cancer cell lines.
Experiment [11] is described as follows: Cytotoxicity against human melanoma cells after 48 hrs. The format is functional. To be noted: Melanoma cell.
A short description of experiment [12]: Cytotoxicity against human ovarian cancer cells after 48 hrs. The format is functional. To be noted: Cancer cell lines; for CC50: read-out: LC50 (the source's name). The method, boiled down:
as §1

Experiment [13] is described as follows: Inhibition of bovine brain tubulin assembly after 20 mins.
A further experiment is filed under the species Bos taurus. Kind of experiment: Displacement of [3H]colchicine from bovine brain tubulin at 5 uM after 10 mins. (In a radioligand displacement assay an active substance lowers the binding of a labelled ligand.)
Setting [14] is: read-out: LC50 (the source's name).

`COc1cc(/C=C2/C(=O)Nc3cc(C)c(O)cc32)cc(OC)c1OC`: the 50% growth inhibitory concentration (GI50) (as a rule, the concentration at which growth is held to half of that of the control) in [1] was 4 µM; in [2], 5.2 µM; in experiment [3], 1.8 µM; in experiment [4], 5.7 µM; in experiment [8], 3.9 µM; in [9], 2.5 µM. The GI50 amounted to 7.1 µM in experiment [10], 3.6 µM in experiment [11] and 7.1 µM in experiment [12]. Besides, the LC50 (as a rule, the concentration lethal to half of the exposed cells or organisms) came to 53.7 µM in experiment [1], 85.1 µM in [2], 74.1 µM in [9] and 66.1 µM in experiment [10]. The total growth inhibition concentration (TGI) (usually the concentration giving total growth inhibition) in experiment [1] was 18.2 µM; in [2] it was 25.7 µM; in experiment [4], 31.6 µM; in experiment [8], 30.9 µM; in [9], 14.4 µM; in [10] it was 25.1 µM. Moreover, the concentration for total growth inhibition (TGI) came to 16.6 µM in experiment [11] and 37.1 µM in experiment [12]. Besides, the CC50 in [3] turned out to be 70.8 µM; in experiment [4] (setting [14]) it was 79.4 µM; in experiment [8] (setting [14]), 91.2 µM; in experiment [11] (setting [14]), 53.7 µM; in [12], 87.1 µM. The “fold change (FC)” value in [5] is listed as 0.64. Besides, the inhibition (commonly the share of the control response that was lost under treatment) in experiment [6] is “Active”. The inhibition entry in experiment [7] is “Dose-dependent effect”. The outcome in the experiment on B1647 was Active. In addition, in [13], the IC50 – broadly, the concentration needed to halve the response being measured – is over 20 µM.

`COc1cc(/C=C2\C(=O)Nc3ccc(Br)cc32)cc(OC)c1OC`: the concentration for 50% growth inhibition (GI50) stood at 6.2 µM in experiment [1]; 14.8 µM in [2]; 2.1 µM in experiment [3]; 9.5 µM in [4]; 11 µM in [8]; 3.2 µM in experiment [9]. The 50% growth inhibitory concentration (GI50) is 14.1 µM in experiment [10], 10.2 µM in experiment [11] and 17 µM in [12]. Also, the total growth inhibition concentration (TGI) in experiment [2] came out at 56.2 µM; in experiment [4] it was 77.6 µM; in experiment [9] it was 45.7 µM; in experiment [10] it was 75.9 µM; in experiment [12], 69.2 µM. For the same molecule, the “fold change (FC)” value in [5] is on record as 0.86. Moreover, the inhibition result in [6] is “Active”. Moreover, in [7], the inhibition result was “Dose-dependent effect”. The outcome in the experiment on B1647 was Active. The same molecule returned an IC50 in experiment [13] of over 20 µM.

In turn, `COc1cc(/N=C2\C(=O)N(Cc3ccccc3)c3ccccc32)cc(OC)c1OC` displayed a 50% inhibitory concentration (IC50) in experiment [13] of 3.3 µM. In the experiment filed under Bos taurus, the inhibition turned out to be 31%.

On to `c1ccc2c(c1)[I+]c1ccccc1-2` [DIPHENYLENEIODONIUM], for which the “fold change (FC)” value in experiment [5] stood at 0.73.

For `COc1cc(/C=C2\C(=O)Nc3ccc(N(C)C)cc32)cc(OC)c1OC`, the 50% growth inhibitory concentration (GI50) was determined as 2.4 µM in experiment [1]; 2.9 µM in experiment [2]; 1.1 µM in [3]; 4.2 µM in [4]; 2.5 µM in experiment [8]; 2.1 µM in [9]. Moreover, the figures for the concentration for 50% growth inhibition (GI50) in [10], in experiment [11] and in experiment [12] were 3.8 µM, 3.5 µM and 3.2 µM, respectively. Also, the LC50 was 81.3 µM in [1], 81.3 µM in [2] and 83.2 µM in experiment [10]. The TGI in [1] came out at 34.7 µM; in [2], 25.1 µM; in experiment [4], 41.7 µM; in experiment [8] it was 43.6 µM; in experiment [9] it was 37.1 µM; in [11] it was 42.7 µM. In addition, the CC50 in experiment [3] and in [12] was 81.3 µM each time. Moreover, the result in the experiment with B1647 was Active. In experiment [13], this molecule came in with a half-maximal inhibitory concentration (IC50) of over 20 µM.

`COc1ccc2c(c1)/C(=C\c1cc(OC)c(OC)c(OC)c1)C(=O)N2` displayed an IC50 in experiment [13] of 6.1 µM. The molecule also showed an inhibition in the experiment filed under Bos taurus of 35%.
